Source: PubChem (The Scripps Research Institute Molecular Screening Center)
An excerpt weighted towards active compounds, which were near 2.3% of everything screened.
MsrA act – activators of bovine methionine sulfoxide reductase A | purified bovine MsrA, absorbance read-out | 360,000 compounds, 0.3% hits | AID 602163 | activation, % at 10.6 µM; in the data active = activation above about 7.5%
MC4R barr agon – human MC4R agonism via beta-arrestin. activation, % at 8.9 µM. U2OS MC4R beta-arrestin complementation, luminescence; percent of melanotan II response, DMSO zero. AID 540308. 360,000 compounds, 0.98% hits;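 active = activation above a per-plate cutoff, the mean activation of sample wells on that plate plus 3 SD, cut at about 8% in these data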
Target sequence (P32245 whole entry, looked up): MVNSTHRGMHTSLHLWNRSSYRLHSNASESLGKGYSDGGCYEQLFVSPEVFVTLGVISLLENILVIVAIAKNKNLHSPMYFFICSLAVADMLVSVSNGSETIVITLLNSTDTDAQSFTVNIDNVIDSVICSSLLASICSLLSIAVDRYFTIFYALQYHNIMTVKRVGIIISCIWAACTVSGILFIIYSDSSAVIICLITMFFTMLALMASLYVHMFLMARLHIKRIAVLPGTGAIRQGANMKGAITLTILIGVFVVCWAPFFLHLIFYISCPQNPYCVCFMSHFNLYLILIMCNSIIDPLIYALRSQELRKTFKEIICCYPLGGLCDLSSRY
MC4R antag cAMP – blocks human MC4R cAMP signaling | 360,000 compounds, 0.48% hits | AID 540295 | P32245 | MC4R-expressing cells, MTII-stimulated cAMP, LANCE TR-FRET | inhibition, % at 6.5 µM;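 active = inhibition above its plate's cutoff, the mean of tested wells on that plate plus 3 SD, cut at about 29% in these data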
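System – human MC4R-expressing U2OS cells · Also added – Melanotan II · Dosing – one concentration, 6.5 µM nominal · Timing – 30-min compound, 1-h challenge, 1-h detection, room temperature · Measured by – Eu-cAMP/anti-cAMP TR-FRET, emission 671 nm · Replicates – singlicate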
MsrA inhibitor – inhibits bovine methionine sulfoxide reductase A; 360,000 compounds, 0.75% hits; purified bovine MsrA, absorbance read-out; AID 651718; inhibition, % at 15.5 µM; in the data active = inhibition above about 4.5%
MC4R barr conf – human MC4R beta-arrestin agonism confirmation. 2,400 compounds, 31% hits. activation, % at 8.9 µM. shares compounds with MC4R barr agon. U2OS MC4R beta-arrestin recruitment, luminescence; scaled DMSO 0%, Melanotan II 100%. AID 602192;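 active = mean activation across replicates above the hit cutoff set in the earlier primary screen, cut at about 8% in these data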
MOR DOR agonist – counter-screen for MC4R agonists: agonists of mu-delta opioid heterodimer; shares compounds with MC4R barr agon; 2,400 compounds, 5.8% hits; U2OS PathHunter beta-arrestin, beta-gal luminescence; percent of deltorphin B response, DMSO zero; activation, % at 9.2 µM;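 active = mean activation across replicates exceeds the hit threshold derived in the earlier primary screen, cut at about 18% in these data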
A number is an active result; - = inactive; . = no result given.

SMILES | MsrA act | MC4R barr agon | MC4R antag cAMP | MsrA inhibitor | MC4R barr conf | MOR DOR agonist
Cc1c(NC(=O)CN2CCN(c3ccccc3)CC2)c(=O)n(-c2ccccc2)n1C | - | - | - | - | . | .
O=[N+]([O-])c1ccccc1-c1ccc(/C=N/n2cnnc2)o1 | - | - | - | - | . | .
Cc1ccc(NC(=O)CSc2nc(-c3ccco3)cc(C(F)(F)F)n2)cc1C | - | 24 | - | - | - | -
c1ccc(-c2sc3ccccc3c2-c2ccc(OCCN3CCCC3)cc2)cc1 | - | 14 | - | - | 32 | -
Cc1ccc(-c2cc(C(=O)OCC(=O)Nc3cc(C)on3)c3ccccc3n2)c(C)c1 | - | 12 | - | - | - | -
COC(=O)c1sccc1NC(=O)c1ccc(Cl)s1 | - | 11.5 | - | . | - | -
Cc1cccc(C(=O)Oc2ccc(/C=N/NC(=O)c3ccc(O)cc3)cc2)c1 | - | 16 | - | - | - | -
Cc1ccc(C2=NN(C(=O)c3cccs3)C(c3ccccc3O)C2)cc1 (stereo not drawn) | - | 18 | - | - | 30 | -
CC(=O)Nc1nnc(SCC(=O)c2ccc3c(c2)Cc2ccccc2-3)s1 | - | 12 | - | - | - | -
CCc1ccc(C2NC(=S)NC3=C2C(=O)N(c2ccccc2OC)C(c2ccc(CC)cc2)N3)cc1 (stereo not drawn) | - | 18 | - | - | 14 | -
COC(=O)c1c(NC(=O)CSc2ncnc3ccccc23)sc(C)c1C | - | 15 | - | - | - | -
CC(=O)COc1cc2c(-c3cc4ccccc4o3)cc(=O)oc2cc1C | - | 25.5 | - | 7.1 | - | -
O=[N+]([O-])c1ccc(S(=O)(=O)N2CCN=C2SCc2ccc(F)cc2)cc1 | - | 11 | - | - | - | -
c1ccc(COc2ncnc3c2ncn3CCCNCC(c2ccccc2)c2ccccc2)cc1 | - | 13 | - | - | 11 | 30
N#C/C(=C\c1ccc(N2CCOCC2)o1)C(=O)Nc1ccc(O)cc1 | - | - | - | - | . | .
Nc1c(C(=O)Nc2ccccc2Cl)nnn1-c1ccc2c(c1)OCCO2 | - | 16 | - | - | - | -
Cc1ccnc(NC(=O)c2cccc(OC(F)F)c2)n1 | - | - | - | - | . | .
CCOC(=O)Cc1ccc(Nc2nc3cc(-c4sccc4C)sc3c(=O)n2C)cc1 | - | 14 | - | - | - | -
COc1ccc2[nH]c(C(=O)N3CCC(Cc4ccccc4)CC3)cc2c1 | - | - | - | . | . | .
CCNC(=O)c1c(NC(=O)C2COc3ccccc3O2)sc2c1CCCC2 (stereo not drawn) | - | - | - | - | . | .
COc1ccc(C(=O)Nc2cc(C)on2)c(OC)c1 | - | - | - | - | . | .
O=C1C2=C(NC(=S)NC2c2ccc(Cl)cc2)NC(c2ccc(Cl)cc2)N1c1ccc(Cl)cc1 (stereo not drawn) | - | 19 | - | - | 29 | -
O=C(COC(=O)c1cccs1)Nc1ccc(F)c(F)c1 | - | - | - | - | . | .
CC(C)c1ccccc1NC(=O)Nc1nc(C(N)Cc2ccc(C(F)(F)F)cc2)cs1 (stereo not drawn) | - | 15.4 | - | - | 13.5 | -
Cc1ccc(CSc2ncccc2C(=O)O)cc1 | - | - | - | - | . | .
SMILES | MsrA act | MC4R barr agon | MC4R antag cAMP | MsrA inhibitor | MC4R barr conf | MOR DOR agonist
CC(C)(C)c1ccccc1NC(=O)Nc1nc(C(N)Cc2ccc(F)cc2)cs1 (stereo not drawn) | - | 10.8 | - | - | - | -
COc1cccc(/C=N/Nc2nnc3c(n2)[nH]c2ccccc23)c1OC | - | 11.0 | - | - | - | -
N#C/C(=C\c1ccc[nH]1)C(=O)Nc1ccccc1F | - | - | - | - | . | .
COc1ccc(Cn2c(SCc3ccccc3C)nc3cc(OC)c(OC)cc3c2=N)cc1 | - | 26 | - | - | - | 27
Cc1cccc2c1nc(-c1ccccc1)n1cnnc21 | - | - | - | - | . | .
Cc1cc(C(=O)Nc2cc(C)n(Cc3ccc(Cl)cc3)n2)no1 | - | - | - | - | . | .
CCOc1ccc(Br)cc1S(=O)(=O)Nc1ccc(C(=O)Nc2ccc(C)cc2)cc1 | - | 10 | - | - | - | -
O=C(Nc1ccc(N2CCN(c3ccc(O)cc3)CC2)cc1)Oc1ccccc1 | - | 26.0 | - | - | - | -
OC(COc1ccc2ccccc2c1Br)Cn1ccnc1 (stereo not drawn) | - | - | - | - | . | .
CCOC(=O)C(CC(C)C)CP(=O)(O)CNC(=O)OCc1ccccc1 (stereo not drawn) | - | - | - | - | . | .
O=C1c2cccc3cccc(c23)C(=O)N1Cc1cccnc1 | - | - | - | - | . | .
Cc1ccccc1OCC(=O)Nc1ccc2c(c1)C(=O)c1ccccc1C2=O | - | 22 | - | - | 8.9 | -
Cc1ccc(C)c(NC(=O)CSc2ncnc3nc[nH]c23)c1 | - | - | - | - | . | .
CCOC(=O)CNC(=O)C1c2ccccc2Oc2ccccc21 | - | - | - | - | . | .
Nc1nc(CN2CCN(c3ccccc3)CC2)nc(Nc2ccc(Cl)cc2)n1 | - | - | - | - | . | .
COc1ccc(-c2ccc(C)cc2)cc1[C@H]1[C@H]2C=CC[C@@H](C)[C@@H]2C(=O)N1Cc1ccccc1 | - | - | - | - | . | .
NC(=O)CC(NC(=O)Cc1ccc(Br)cc1)c1ccc(NC2CCCCCCC2)c([N+](=O)[O-])c1 (stereo not drawn) | - | 11.4 | - | - | - | -
O=C(NC(=S)NNC(=O)c1cccs1)c1ccco1 | - | - | - | - | . | .
CCCCCCCCCCCCCCCC[n+]1ccc(/C=N/O)cc1 | - | 20 | - | - | 64 | -
Cc1ccc2nc(-c3ccc(NS(=O)(=O)c4c(C)n(C)c(=O)n(C)c4=O)cc3)sc2c1 | - | - | - | - | . | .
Cc1ccc(C(=O)NC(=S)Nc2ccc(NC(=O)c3cccc(Cl)c3)cc2)cc1 | - | 12 | - | - | 13 | -
CCc1nc(NCC2CCCO2)c(C#N)c2c1COC(C)(C)C2 (stereo not drawn) | - | - | - | - | . | .
COc1ccc(-c2ccc(C#N)c(SCC(=O)NCc3ccco3)n2)cc1OC | - | 16 | - | - | - | -
CCn1cc(Cl)c(C(=O)N2N=C(c3ccc4ccccc4c3)CC2c2ccccc2O)n1 (stereo not drawn) | - | 20 | - | - | - | -
Cc1ccsc1/C=N/NC(=O)C1CC(=O)N(c2ccc(F)cc2)C1 (stereo not drawn) | - | - | - | - | . | .
SMILES | MsrA act | MC4R barr agon | MC4R antag cAMP | MsrA inhibitor | MC4R barr conf | MOR DOR agonist
CCc1nc2c(OCC(=O)N(C)C)cccn2c1N(C=O)Cc1ccc(OC)cc1 | - | - | - | - | . | .
Cc1cc(SCC(=O)N2CCCC2=O)nc2ccccc12 | - | - | - | - | . | .
COC(=O)C1=C(C)N(Cc2ccccc2)C(=NCc2ccccc2)N[C@H]1c1cccc(F)c1 | - | 9.6 | - | - | 11 | -
CC(=O)c1c(C)[nH]c(C(=O)CSc2ncnc3sc(-c4ccccc4)cc23)c1C | - | 25 | - | - | 16 | -
COc1ccc(NC(=O)c2cc([N+](=O)[O-])ccc2NC(=O)CNCc2ccccn2)c(OC)c1 | - | 13 | - | - | 13 | -
C#CCn1c(=NC(=O)c2cccs2)sc2cccc(OCC)c21 | - | 23.9 | - | - | - | -
